# Source: PubChem BioAssay
# In the library only some 10% were active in any assay of this set; here they are far more common.
# PMI act – activators of human phosphomannose isomerase | P34949 | purified human PMI, coupled resazurin fluorescence, 20 min; active compounds read high; 1 = vehicle control, 0 substrate-free wells | activation factor at 20 µM | actives 0.005% (n = 190,000) | AID 1214;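 active means activation factor of 2 or more at 20 µM, relative to plate controls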
# Target sequence (P34949 whole entry, looked up): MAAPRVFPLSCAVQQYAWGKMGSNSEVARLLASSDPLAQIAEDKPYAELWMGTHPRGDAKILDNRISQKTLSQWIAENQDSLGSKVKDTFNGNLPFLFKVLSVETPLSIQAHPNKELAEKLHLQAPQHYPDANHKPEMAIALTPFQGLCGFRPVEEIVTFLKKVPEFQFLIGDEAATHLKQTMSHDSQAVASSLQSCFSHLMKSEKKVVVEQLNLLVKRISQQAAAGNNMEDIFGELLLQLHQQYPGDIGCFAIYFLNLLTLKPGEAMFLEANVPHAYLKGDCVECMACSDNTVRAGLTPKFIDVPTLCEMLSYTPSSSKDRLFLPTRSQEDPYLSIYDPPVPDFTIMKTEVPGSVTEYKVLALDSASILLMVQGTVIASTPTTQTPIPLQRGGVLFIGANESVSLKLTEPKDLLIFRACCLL
# WT yeast gro inh – growth inhibition of WT yeast, mitochondrial fusion screen; mitochondrial fusion phenotypic screen, WT strain; inhibition, % at 10 µM; actives 2.1% (n = 190,000); AID 1362; in the data active means inhibition above about 58%; tested in S. cerevisiae
# PMI act hi M6P – increases human PMI activity with near-saturating mannose 6-phosphate; AID 1216; activation factor at 20 µM; actives 0.34% (n = 190,000); coupled PMI enzyme assay, resazurin fluorescence, 20 min; active compounds read high; 1 = untreated enzyme, 0 = substrate-free blank; P34949;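 active means activation factor of 2 or more at 20 µM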
#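 Test system – human PMI in coupled enzyme assay · Timing – 20 min incubation at room temperature · Detection – Diaphorase-driven resazurin-to-resorufin fluorescence, excitation 544, emission 590 nm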
# Diaphorase act – activates diaphorase or chemically reduces, flagging diaphorase assay artifacts. AID 1229. activation factor at 20 µM. Diaphorase/resazurin coupled assay, resorufin fluorescence, 16 min; active compounds read high; 1 = vehicle wells, 0 = NADH-free wells. actives 0.005% (n = 190,000);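 active means diaphorase activity raised at least twofold by the compound at 20 µM; inactive means activation factor below 2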
#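 Assay system: Purified diaphorase enzyme from Clostridium kluyveri | Amount: Enzyme 0.07 U/mL final | Dosing: Compound 20 µM once, DMSO 1% | Timing: 16 min reaction at room temperature | Detection: Fluorescence, excitation 544 nm and emission 590 nm | Evaluation: Higher resorufin formation from activation or reduction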
# Lmaj promast – Leishmania major promastigote growth inhibition | Leishmania major promastigotes, resazurin fluorescence viability | inhibition, % at 10 µM | actives 9% (n = 200,000); in the data active means inhibition above about 50%;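 further: promastigotes grown with compound for 44 hours at 28 °C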
# * hit, by the source's call; nt = no result given.
SMILES,PMI act,WT yeast gro inh,PMI act hi M6P,Diaphorase act,Lmaj promast
COc1cc(N/C(N)=N/c2nc(C)cc(C)n2)c(OC)cc1Cl,1,-5,1,1,32
O=C(N/N=C/C(Br)=C/c1ccccc1)c1n[nH]c2c1CCC2,0.9,50,1,0.8,98*
O=C(/C=C/Sc1ccccc1)c1ccccc1,1,39,1,1,59*
CC(C)(C)c1ccc(C(=O)NCc2ccccc2)cc1,1,5,1,0.9,-5
O=C1CC(NCCC2=CCCCC2)C(=O)N1c1cccc(Cl)c1Cl (centres undefined),0.8,-5,0.9,0.8,-3
COc1ccc(NC(=O)/C(C#N)=C/c2c(C)nn(-c3ccc(F)cc3)c2Cl)cc1Cl,1,4,1.1,1,96*
Cc1ccc2nc(C3CCN(CC(=O)N4CCCCCC4)CC3)[nH]c2c1,0.9,18,0.8,0.8,-1
CC(O)CNCc1ccccc1C(F)(F)F (centres undefined),1,-1,1,0.9,-10
COc1ccc(N2CCN(C(CNC(=O)c3cccc(Cl)c3)c3cccnc3)CC2)cc1 (centres undefined),0.9,nt,0.9,0.9,96*
COc1cccc(-c2csc(N3CCN(CC(=O)NNC(=O)c4ccc(Cl)cc4)CC3)n2)c1,0.9,-4,0.9,0.9,9
Clc1ccc(OCCOCCOc2cccc3cccnc23)c(Br)c1,0.8,24,0.9,0.8,-5
CSc1ccc(C(=O)C2CCCN(Cc3cccn3-c3cccnc3)C2)cc1 (centres undefined),0.8,6,0.9,0.7,85*
Cc1ccc(C)c(S(=O)(=O)N2CC(=O)N(CCc3ccccc3)C(=O)C2)c1,1.2,18,1.2,1,-9
O=C(CCNC(=O)Cn1ccc2ccccc2c1=O)NCCc1ccc(Cl)cc1,1,5,1.1,0.9,55*
Cc1[nH]c2ccccc2c1SCC(=O)N1CCCCCC1,0.9,-4,1,0.8,-2
C=CCNC(=S)N/N=C/c1ccc(C(C)(C)C)cc1,0.9,76*,0.9,0.9,18
COc1ccccc1Nc1nc(-c2c(C)[nH]c3ccccc23)cs1,1.2,15,2*,0.8,13
N#CCc1ccc(NC(=O)/C=C/c2ccc([N+](=O)[O-])o2)cc1,1.2,-13,0.9,1,101*
Cc1cc(N=Cc2cc(Cl)ccc2O)no1,0.9,58*,0.9,0.9,-10
Cc1cccc(C(=O)NC(C(=O)Nc2nc(-c3ccccn3)cs2)C(C)C)c1 (centres undefined),1.1,72*,1.1,1,98*
COC(=O)CN1C(=S)N(c2ccc(Cl)cc2)C(=O)C1CC(=O)Nc1ccccc1 (centres undefined),0.9,-3,0.9,0.7,64*
Cn1cnnc1SCC(=O)Nc1ccc2nc(SCc3ccccc3F)sc2c1,0.9,-1,1,0.9,3
Cc1ccc(Cn2ccc(NC(=O)c3nc4ncccn4n3)n2)cc1,0.9,-10,0.9,0.9,51*
Cc1ncc(CO)c(/C=N/NC(=O)c2cc3c(s2)CCCC3)c1O,1.2,-7,1.4,0.7,98*
O=S(=O)(c1ccccc1Cl)N1CCCC1c1nc(-c2ccccc2Cl)no1 (centres undefined),0.9,5,0.9,0.9,89*
SMILES,PMI act,WT yeast gro inh,PMI act hi M6P,Diaphorase act,Lmaj promast
C/C(=N\OC(=O)c1ccc(Br)cc1)c1ccccn1,1,-26,0.9,0.9,88*
O=C(Nc1ccccc1)C1=C[C@H](c2ccc(Br)cc2)C[C@H](OCc2ccc(CO)cc2)O1,0.8,48,0.9,0.6,16
COc1ccc(C)cc1N(C(=O)COc1cccc(F)c1)c1nc2ccccc2s1,0.8,36,0.9,0.9,41
CCOC(=O)c1cnc2c(-c3ccc(F)cc3)cnn2c1C(F)(F)F,1,2,0.9,0.9,97*
N#C/C(=N\Nc1cccc(Cl)c1)C(=O)c1ccccc1,1,72*,1.1,0.9,-6
c1ccc(Cc2noc(CN3CCN(CCOc4ccccc4)CC3)n2)cc1,1,6,1.1,1,75*
C#CCOC(=O)CCCC(=O)NCCCCCCCC,1,8,1,1,-6
CC(=O)N(Cc1ccc(F)cc1)C1=C(NCCc2ccccc2)C(=O)c2ccccc2C1=O,0.9,83*,1.1,0.5,100*
O=C(Nc1ccccc1-c1nnn(CC(=O)N2CCOCC2)n1)c1ccccc1F,1.1,-1,1.1,1.2,-2
Cc1sc2ncnc(OCC(=O)N3CCN(C(=O)c4ccco4)CC3)c2c1C,1.1,-26,1,1,-4
Cc1ccc(C(=O)Nc2ccc(S(=O)(=O)N3CCOCC3)cc2)cc1,1,2,1,0.9,-3
O=C(c1ccccc1)N1N=C(c2ccccc2)CC1c1ccccc1[N+](=O)[O-] (centres undefined),1,2,0.7,0.9,-4
CC(C(=O)O)c1ccc(N2Cc3ccccc3C2=O)cc1 (centres undefined),1.1,16,1.1,0.9,-9
Cc1ccccc1NC(=S)NCc1cccn1C,1.1,-6,1.2,0.9,-2
CCOc1cc(C(=O)N(C)Cc2cc3ccccc3[nH]c2=O)cc(OCC)c1OCC,1,78*,1,1,-3
O=S(=O)(Nc1nc2ccccc2[nH]1)c1ccc(Cl)cc1,1,16,0.9,0.8,57*
CC1C/C(=N/NC(=O)c2ccc(CSc3nc4ccccc4[nH]3)cc2)CC(C)(C)C1 (centres undefined),1,-15,1,1,39
COCCn1c(N)c(N(Cc2ccccc2)C(=O)c2oc3ccccc3c2C)c(=O)[nH]c1=O,0.9,6,0.9,0.9,1
O=C(NC1CCCCC1)c1sc(=S)n2c1[nH]c(=O)c1ccccc12,0.5,64*,0.8,0.6,-11
CSCC(C)N1CCC(CO)(CCCc2ccccc2)CC1 (centres undefined),0.9,-2,1,0.9,91*
O=C(Nc1ccc(Cc2ccncc2)cc1)c1ccc(S(=O)(=O)N2CCOCC2)cc1,1,-4,1,0.9,99*
CCOc1cc(/C=N/NC(=O)C(=O)NCCCOC(C)C)cc(Br)c1O,1,6,0.9,0.9,70*
CSc1ccc(CN2CCN(Cc3ccc([N+](=O)[O-])cc3)CC2)cc1,1,36,1,0.9,91*
COc1ccccc1NC(=S)N(Cc1ccccc1)Cc1cccs1,0.9,18,1,1,-3
COc1cccc(NC(=S)NCCC(c2ccccc2)c2ccccc2)c1,1,76*,1,1,100*
Cc1cccc2nc(-c3cccc(NC(=O)c4ccc(Cl)cc4)c3)cn12,1.1,34,1.1,1,-3
COc1ccc(S(=O)(=O)NCC2CCCN(Cc3ccc(C)o3)C2)cc1 (centres undefined),0.9,-3,0.9,1.1,21
Nc1nc(-c2ccccn2)nc(N)c1Cc1ccccc1F,0.9,1,0.8,0.9,95*
CC(=O)Oc1cccc(/C=c2\sc3nc(-c4ccco4)nn3c2=O)c1,0.9,-5,1.2,0.9,-4
